The test system of data set [1] is neuroblastoma cells. The data set can be described thus: In vitro cell viability. The data set is classed as cell-based. The conditions noted are these: 4 days, normalized to DMSO controls; for effect on viability: 100 and 200 μM.
For data set [2], the system named is neuroblastoma cells. The data set can be described thus: Cellular uptake by live-cell multiphoton microscopy. The format is cell-based. The following applies: 37°C. The gist of the method: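 Live neuroblastoma cells in HBSS kept at 37°C on a stage incubator. Two-photon imaging used 765 nm Ti:Sapphire excitation, a 20× objective and a GaAsP photon-counting detector, with 1024×1024 images at identical laser power. Imaging ran from 90 s (the earliest possible) and at 5 min after adding 100 μM test compound, then again 5 min after an HBSS wash and after re-addition.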

The subject of data set [3] is SK-N-AS neuroblastoma cells. The data set can be described thus: Calcium imaging with fura-2, SK-N-AS. The conditions noted are these: 100 μM. The data set is classed as cell-based.
A further data set concerns NGP neuroblastoma cells. Nature of the data set: Calcium imaging with fura-2, NGP. The data set is classed as cell-based. The conditions noted are these: 100 μM.
In data set [4] the test system is SK-N-AS neuroblastoma cells. The data set can be described thus: In vivo efficacy, SK-N-AS xenograft mouse model. Also noted: species or system athymic nu/nu mice.

Consider `O=C(O)[C@H]1O[C@@H](Oc2cc(O)cc(/C=C/c3ccc(O)cc3)c2)[C@H](O)[C@@H](O)[C@@H]1O` [3-Glu-Res, 3-O-glucuronidated Res], for which, in the data set with neuroblastoma cells [1], the effect on viability result was “no effect on viability”.

For the compound `O=C(O)[C@H]1O[C@@H](Oc2ccc(/C=C/c3cc(O)cc(O)c3)cc2)[C@H](O)[C@@H](O)[C@@H]1O` [4′-Glu-Res, 4′-O-glucuronidated Res], the effect on viability entry with neuroblastoma cells [1] is listed as “no effect on viability”.

`Oc1ccc(/C=C/c2cc(O)cc(O)c2)cc1` [Res, resveratrol]: the “reduction of the number of viable cells” value in the data set with neuroblastoma cells [1] (100 μM) is ~85%. In addition, the “cellular uptake (cellular fluorescence, excited at 765 nm)” value with neuroblastoma cells [2] (100 μM, HBSS) was “enters and then permeates throughout the cell”. Also, the “time after addition until cells become brightly fluorescent” value in the data set with neuroblastoma cells [2] (earliest time point that can be taken) is ≤ 90 s. In addition, the “change in [Ca^2+]i (fura-2 fluorescence)” value (in data set [3]; with NGP neuroblastoma cells) was “rise in [Ca^2+]i” throughout. For the same compound, the tumor regression entry in data set [4] (direct injection into the tumor, 250mg/kg, block copolymer formulation) is on record as “regression of the tumor was then observed”. Also, the “tumor inhibition compared to vehicle-treated controls” value in data set [4] (peri-tumor, 5 injections of 200 μL R-P104 (approx. 5.0 mg Res each) over two weeks) was “about 88%”.

`O=S(=O)(O)Oc1cc(O)cc(/C=C/c2ccc(O)cc2)c1` [monosulf-Res, Res 3-O-sulfate]: the effect on viability entry with neuroblastoma cells [1] is listed as “no effect on viability”.
